Assay results reported in ChEMBL document CHEMBL3414442, “Synthesis and biological evaluation of 2,4-diaminopyrimidines as selective Aurora A kinase inhibitors” (Eur J Med Chem, 2015).
Values belong to the molecule of their own block, whether it stands above or below them. Active and inactive are the calls of the source. The rule behind the calls is not given here.

Tests used:
A549 = experiment: Cytotoxicity against human A549 cells after 48 hrs by MTT assay; type: functional, cell-based; conditions: A549, 48 h
In short: (§1)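 Cells were grown at 37 °C in 5% CO2, plated and left to attach for 4–6 h, then exposed to five concentrations (dissolved in saline) in quadruplicate wells for 48 h. MTT was added for 4 h, formazan was dissolved in DMSO, and A490 was read. IC50 was taken from a log plot of percent of control versus concentration, as the mean of three independent experiments.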

HeLa [1] = experiment: Cytotoxicity against human HeLa cells after 48 hrs by MTT assay; type: functional, cell-based; in short: as §1
HepG2 = experiment: Cytotoxicity against human HepG2 cells after 48 hrs by MTT assay; type: functional, cell-based; conditions: HepG2, 48 h; in short: as §1
[2] = Cytotoxicity against human HCT8 cells after 48 hrs by MTT assay; type: functional, cell-based; conditions: HCT-8, 48 h; in short: as §1
HeLa [3] = experiment: Selectivity index, ratio of IC50 for Aurora B in human HeLa cells to IC50 for Aurora A in human HeLa cells; type: cell-based
[4] = target: T1, Aurora kinase A (Homo sapiens) (UniProt O14965); experiment: Inhibition of Aurora A in human HeLa cells after 12 hrs by Western blot method; type: cell-based
T1 sequence (whole entry): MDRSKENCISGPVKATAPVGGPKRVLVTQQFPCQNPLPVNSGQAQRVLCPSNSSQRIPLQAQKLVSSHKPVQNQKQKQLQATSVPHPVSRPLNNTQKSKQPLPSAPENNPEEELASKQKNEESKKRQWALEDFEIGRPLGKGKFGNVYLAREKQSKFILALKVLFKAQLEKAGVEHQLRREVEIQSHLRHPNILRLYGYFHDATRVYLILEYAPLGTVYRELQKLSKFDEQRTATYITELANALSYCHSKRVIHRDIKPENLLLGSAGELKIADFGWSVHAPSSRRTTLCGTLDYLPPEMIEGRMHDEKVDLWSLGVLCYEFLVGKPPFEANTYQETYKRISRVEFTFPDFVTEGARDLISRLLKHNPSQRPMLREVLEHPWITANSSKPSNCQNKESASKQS
In short: (§2)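 HeLa cells were treated for 12 h at 10, 25 or 50 nM. They were washed in PBS and lysed in Tris-HCl pH 7.5 buffer with EDTA, NaCl, PMSF and 1% SDS, then boiled for 10 min. Proteins were separated, blotted onto nitrocellulose and probed with antibodies against Aurora A or Aurora B.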

Aurora kinase B [5] = target: T2, Aurora kinase B (Homo sapiens, UniProt Q96GD4); experiment: Inhibition of Aurora B in human HeLa cells after 12 hrs by ELISA method; type: cell-based
T2 sequence (Q96GD4 whole entry): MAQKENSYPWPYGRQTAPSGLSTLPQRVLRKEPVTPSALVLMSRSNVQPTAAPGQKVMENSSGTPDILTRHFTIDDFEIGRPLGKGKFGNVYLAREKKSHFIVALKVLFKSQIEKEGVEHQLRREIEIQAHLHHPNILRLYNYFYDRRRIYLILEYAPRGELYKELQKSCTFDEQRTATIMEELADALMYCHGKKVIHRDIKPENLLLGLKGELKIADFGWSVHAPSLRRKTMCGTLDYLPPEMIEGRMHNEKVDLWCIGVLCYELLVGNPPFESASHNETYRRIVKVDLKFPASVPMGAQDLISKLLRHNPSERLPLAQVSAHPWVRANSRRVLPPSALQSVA

Aurora kinase A = target: T3, Aurora kinase A (Homo sapiens, UniProt O14965); experiment: Inhibition of Aurora A in human HeLa cells after 12 hrs by ELISA method; type: cell-based
T3 sequence (O14965 whole entry): T1 sequence (whole entry)

Aurora kinase B [6] = target: T2, Aurora kinase B; experiment: Inhibition of Aurora B in human HeLa cells after 12 hrs by Western blot method; type: cell-based; in short: as §2
HeLa [7] = experiment: Induction of cell cycle arrest in human HeLa cells assessed as accumulation at G1 phase at 2 uM after 12 hrs by propidium iodide staining based flow cytometry (reference value: 73%); type: functional
HeLa [8] = experiment: Induction of cell cycle arrest in human HeLa cells assessed as accumulation at G2/M phase at 5 uM after 12 hrs by propidium iodide staining based flow cytometry (reference value: 10.2%); type: functional
HeLa [9] = experiment: Induction of cell cycle arrest in human HeLa cells assessed as accumulation at G2/M phase at 2 uM after 12 hrs by propidium iodide staining based flow cytometry (reference value: 10.2%); type: functional
Aurora kinase B [10] = target: T2, Aurora kinase B; experiment: Inhibition of Aurora B in human HeLa cells at; type: cell-based
HeLa [11] = experiment: Induction of cell cycle arrest in human HeLa cells assessed as accumulation at G1 phase at 5 uM after 12 hrs by propidium iodide staining based flow cytometry (reference value: 73%); type: functional
HeLa [12] = experiment: Increase in cyclin B1 protein expression in human HeLa cells at 100 nM by Western blot method; type: functional, cell-based
In short: (§3)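 Lysates were boiled for 10 min and centrifuged. Proteins were separated, transferred to nitrocellulose, probed for cyclin B1 with antibodies and developed.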

Aurora kinase B [13] = target: T2, Aurora kinase B; experiment: Inhibition of Aurora B in human HeLa cells at >10 nM after 12 hrs by ELISA method; type: cell-based
In short: (§4)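 HeLa cells were treated for 12 h. A sandwich ELISA used plates coated with anti-human Aurora A or B antibody and an HRP-labelled detection antibody. TMB substrate was added, the reaction was stopped with sulphuric acid, and absorbance was read at 450 nm.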

HeLa [14] = experiment: Increase in cyclin B1 protein expression in human HeLa cells at 500 nM by Western blot method; type: functional, cell-based; in short: as §3
[15] = target: T1, Aurora kinase A (Homo sapiens); experiment: Inhibition of Aurora A in human HeLa cells at >10 nM after 12 hrs by ELISA method; type: cell-based; in short: as §4
HeLa [16] = experiment: Induction of cell cycle arrest in human HeLa cells assessed as accumulation at S phase at 5 uM after 12 hrs by propidium iodide staining based flow cytometry (reference value: 16.6%); type: functional
HeLa [17] = experiment: Induction of cell cycle arrest in human HeLa cells assessed as accumulation at S phase at 2 uM after 12 hrs by propidium iodide staining based flow cytometry (reference value: 16.6%); type: functional
HeLa [18] = experiment: Induction of cell cycle arrest in human HeLa cells assessed as accumulation at G2/M phase after 12 hrs by propidium iodide staining based flow cytometry; type: functional
[19] = target: T1, Aurora kinase A (Homo sapiens); experiment: Inhibition of Aurora A in human HeLa cells at; type: cell-based

Structure (SMILES): O=[N+]([O-])c1cnc(Nc2ccc(N3CCOCC3)cc2)nc1NC1CCCC1
IC50 (A549): 63.7 µM | IC50 (HeLa [1]): 36.4 µM | IC50 (HepG2): 21.9 µM | IC50 [2]: 20 µM

Structure (SMILES): CN1CCC(NC(=O)c2ccc(Nc3ncc(F)c(NC4CCCC4)n3)cc2)CC1
IC50 (A549): 10.3 µM | IC50 (HeLa [1]): 45.5 µM | IC50 (HepG2): 10 µM | IC50 [2]: 16 µM

Structure (SMILES): CCCNc1nc(Nc2ccc(N3CCN(C)CC3)cc2)ncc1F
IC50 (A549): 5.1 µM | IC50 (HeLa [1]): 14.2 µM | IC50 (HepG2): 35 µM | IC50 [2]: 50 µM

Structure (SMILES): CN1CCC(NC(=O)c2ccc(Nc3ncc([N+](=O)[O-])c(NC4CCCC4)n3)cc2)CC1
IC50 (A549): 42.3 µM | IC50 (HeLa [1]): 21.7 µM | IC50 (HepG2): 5.8 µM | IC50 [2]: 15.6 µM

Structure (SMILES): Cc1cc(Nc2cc(N3CCN(C)CC3)nc(Sc3ccc(NC(=O)C4CC4)cc3)n2)n[nH]1 [TOZASERTIB]
IC50 (A549): 19.4 µM | IC50 (HeLa [1]): 27.3 µM | IC50 (HepG2): 63.4 µM | IC50 [2]: 44.6 µM

Structure (SMILES): CN1CCN(c2ccc(Nc3ncc(F)c(NC4CCCC4)n3)cc2)CC1
IC50 (A549): 37.2 µM | IC50 (HeLa [1]): 20 µM | IC50 (HepG2): 25 µM | IC50 [2]: 29 µM

inhibition [4]: Dose-dependent effect | IC50 (Aurora kinase B [5]): 0.395 µM | IC50 (Aurora kinase A): 0.043 µM | inhibition (Aurora kinase B [6]): Dose-dependent effect
Structure (SMILES): COc1cc(C(=O)NC2CCN(C)CC2)ccc1Nc1ncc(F)c(NC2CCCC2)n1
Ratio IC50 (HeLa [3]): 9 | IC50 (A549): 2.1 µM | IC50 (HeLa [1]): 2.2 µM | IC50 (HepG2): 4.5 µM | IC50 [2]: 2.1 µM

Structure (SMILES): CN1CCN(c2ccc(Nc3ncc([N+](=O)[O-])c(NC4CCCC4)n3)cc2)CC1
IC50 (A549): 4.6 µM | IC50 (HeLa [1]): 3.8 µM | IC50 (HepG2): 5.2 µM | IC50 [2]: 53.7 µM

Structure (SMILES): CN1CCC(NC(=O)c2ccc(Nc3ncc(Cl)c(NC4CCCC4)n3)cc2)CC1
IC50 (A549): 1.8 µM | IC50 (HeLa [1]): 1.5 µM | IC50 (HepG2): 2.2 µM | IC50 [2]: 4.6 µM

Structure (SMILES): COc1cc(C(=O)NC2CCN(C)CC2)ccc1Nc1ncc(Cl)c(NC2CCCC2)n1
IC50 (A549): 5.3 µM | IC50 (HeLa [1]): 2.7 µM | IC50 (HepG2): 9.3 µM | IC50 [2]: 4.4 µM

Structure (SMILES): CN1CCN(c2ccc(Nc3ncc(N)c(NC4CCCC4)n3)cc2)CC1
IC50 (A549): 27 µM | IC50 (HeLa [1]): 9.7 µM | IC50 (HepG2): 18.5 µM | IC50 [2]: 4.2 µM

Structure (SMILES): Fc1cnc(Nc2ccc(N3CCOCC3)cc2)nc1NC1CC1
IC50 (A549): 8.7 µM | IC50 (HeLa [1]): 6 µM | IC50 (HepG2): 33 µM | IC50 [2]: 40.3 µM

Structure (SMILES): CCCNc1nc(Nc2ccc(N3CCOCC3)cc2)ncc1F
IC50 (A549): 8.8 µM | IC50 (HeLa [1]): 7.3 µM | IC50 (HepG2): 20 µM | IC50 [2]: 73.9 µM

Structure (SMILES): Fc1cnc(Nc2ccc(N3CCOCC3)cc2)nc1NC1CCCC1
IC50 (A549): 17.3 µM | IC50 (HeLa [1]): 31.4 µM | IC50 (HepG2): 36.5 µM | IC50 [2]: 24 µM

Structure (SMILES): COc1cc(C(=O)NC2CCN(C)CC2)ccc1Nc1ncc(Br)c(NC2CCCC2)n1
IC50 (A549): 2.5 µM | IC50 (HeLa [1]): 3.5 µM | IC50 (HepG2): 4.9 µM | IC50 [2]: 12 µM

inhibition [4]: Dose-dependent effect | IC50 (Aurora kinase B [5]): 0.43 µM | inhibition (Aurora kinase B [10]): inactive | IC50 (Aurora kinase A): 0.012 µM | inhibition (Aurora kinase B [13]): Active | inhibition [15]: Active | inhibition (Aurora kinase B [6]): Dose-dependent effect | inhibition [19]: inactive
Structure (SMILES): CN1CCC(NC(=O)c2ccc(Nc3ncc(Br)c(NC4CCCC4)n3)cc2)CC1
Ratio IC50 (HeLa [3]): 35 | Activity (HeLa [7]): 56.2% | Activity (HeLa [8]): 43.5% | Activity (HeLa [9]): 33.2% | Activity (HeLa [11]): 50.5% | inhibition (HeLa [12]): Active | IC50 (A549): 0.5 µM | IC50 (HeLa [1]): 0.9 µM | inhibition (HeLa [14]): Active | Activity (HeLa [16]): 6% | Activity (HeLa [17]): 10.6% | Activity (HeLa [18]): Dose-dependent effect | IC50 (HepG2): 2.4 µM | IC50 [2]: 3.6 µM
